How the values were obtained:
Rattus norvegicus = organism: Rattus norvegicus; test: Effect on inulin U/P ratio in rats in comparison to furosemide activity
[1] = It is the ratio, measured as saluretic activity in the dog as concentration of Na+ in urinary excretion (dose 1.56 mg/Kg, perorally) to that of K; format: functional, Urine
Outline: (§1)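 Trained male beagles, fasted 24 h with tap water ad libitum. Bladder emptied by catheter, then 20 mL/kg tap water by stomach tube, with 4 mL/kg water at each hourly catheterization up to 8 h. The first 2 h of urine served as control. Oral dosing came after the second catheterization, and 1–6 h urine was pooled. Na⁺ and K⁺ were measured by flame photometry, Cl⁻ argentometrically, in mequiv/kg.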

Canis familiaris [2] = test: sodium excretion collected at 7-24 hr time after oral administration in dog (four animals per dose) at dose 6.25 mg/kg.; format: functional, Canis lupus familiaris
Outline: (§2)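 Trained male beagles, four per dose, fasted 24 h with tap water ad libitum. After bladder emptying, given 20 mL/kg tap water by stomach tube, then 4 mL/kg at each hourly catheterization; 2 h control collection, then oral dosing. Urine volume and Na⁺ (flame photometry) reported for 1–6, 7–24 and 1–24 h post-dose periods.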

[3] = It is the ratio, measured as saluretic activity in the dog as concentration of Cl- in urinary excretion (dose 0.4 mg/Kg, perorally) to that of (Na++K+); format: functional, Urine
Outline: as §1

Canis familiaris [4] = test: sodium excretion collected at 7-24 hr time after oral administration in dog (four animals per dose) at dose 0.39 mg/kg.; format: functional, Canis lupus familiaris
Outline: as §2

Canis familiaris [5] = test: Urinary excretion collected at 1-6 hr time after oral administration in dog (four animals per dose) at dose 1.56 mg/kg.; format: functional, Canis lupus familiaris, Urine
Outline: as §2

Canis familiaris [6] = test: Saluretic activity in the dog measured as concentration of Cl - in urinary excretion (2 animals/dose) at (dose 12.5 mg/Kg, perorally); format: functional, Canis lupus familiaris, Urine
Outline: (§3)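 Male beagles trained to the procedures, food withdrawn 24 h before, tap water ad libitum. Bladder emptied by catheter, then 20 mL/kg tap water by stomach tube, plus 4 mL/kg orally at each hourly catheterization up to 8 h. The first 2 h of urine served as control. Compound given orally after the second catheterization. Urine from 1–6 h post-dose pooled; Na⁺ and K⁺ by flame photometry, Cl⁻ argentometrically, in mequiv/kg.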

Canis familiaris [7] = test: Urinary excretion collected at 7-24 hr time after oral administration in dog (four animals per dose) at dose 0.39 mg/kg.; format: functional, Canis lupus familiaris, Urine
Outline: as §2

Canis familiaris [8] = test: Urinary excretion collected at 1-6 hr time after oral administration in dog (four animals per dose) at dose 0.39 mg/kg.; format: functional, Canis lupus familiaris, Urine
Outline: as §2

Canis familiaris [9] = test: Saluretic activity in the dog measured as concentration of K+ in urinary excretion (2 animals/dose) at (dose 0.025 mg/Kg, perorally); format: functional, Canis lupus familiaris, Urine
Outline: as §3

Canis familiaris [10] = test: sodium excretion collected at 1-6 hr time after oral administration in dog (four animals per dose) dosed at 3.12 mg/kg.; format: functional, Canis lupus familiaris
Outline: as §2

Canis familiaris [11] = test: Diuretic activity in the dog (2 animals/dose) at (dose 0.025 mg/Kg), when administered perorally; format: functional, Canis lupus familiaris, Urine
Outline: as §1

Canis familiaris [12] = test: sodium excretion collected at 1-6 hr time after oral administration in dog (four animals per dose) dosed at 0.39 mg/kg.; format: functional, Canis lupus familiaris
Outline: as §2

Row | SMILES | Ratio (Rattus norvegicus) | Ratio [1] | Na+ excretion (Canis familiaris [2]) | Ratio [3] | Na+ excretion (Canis familiaris [4]) | Urinary excretion (Canis familiaris [5]) | Saldiuretic activity (Canis familiaris [6]) | Urinary excretion (Canis familiaris [7]) | Urinary excretion (Canis familiaris [8]) | Saluretic activity (Canis familiaris [9]) | Na+ excretion (Canis familiaris [10]) | Diuretic activity (Canis familiaris [11]) | Na+ excretion (Canis familiaris [12])
1 | NS(=O)(=O)c1cc(S(=O)(=O)[O-])c(NCc2ccco2)cc1Oc1ccccc1.[Na+] | 7.66 | 4.9 | 1.98 mequiv kg-1 | 1.1 | 0.47 mequiv kg-1 | 61.1 mL/kg | 7.13 m equiv 6hr-1 kg-1 | 9.3 mL/kg | 41.6 mL/kg |  |  |  | 
2 | CN(c1ccccc1)c1cc(NCc2ccco2)c(S(=O)(=O)[O-])cc1S(N)(=O)=O.[Na+] |  |  |  |  |  |  |  |  |  | 0.2 m equiv 6hr-1 kg-1 | 4.39 mequiv kg-1 | 33.3 ml kg-1 6hr-1 | 5.26 mequiv kg-1
